Laboratory results: ChEMBL document CHEMBL1130120, “N-arylpiperazinyl-N'-propylamino derivatives of heteroaryl amides as functional uroselective alpha 1-adrenoceptor antagonists” (J Med Chem, 1997)

Legend:
[1] = biological target: T1, Alpha-1A adrenergic receptor (Oryctolagus cuniculus, UniProt O02824); experiment: Antagonistic activity against alpha 1A/1L receptor was assessed in a rabbit bladder neck functional assay; details: read-out: pA2 (converted)
T1 sequence (O02824 whole entry): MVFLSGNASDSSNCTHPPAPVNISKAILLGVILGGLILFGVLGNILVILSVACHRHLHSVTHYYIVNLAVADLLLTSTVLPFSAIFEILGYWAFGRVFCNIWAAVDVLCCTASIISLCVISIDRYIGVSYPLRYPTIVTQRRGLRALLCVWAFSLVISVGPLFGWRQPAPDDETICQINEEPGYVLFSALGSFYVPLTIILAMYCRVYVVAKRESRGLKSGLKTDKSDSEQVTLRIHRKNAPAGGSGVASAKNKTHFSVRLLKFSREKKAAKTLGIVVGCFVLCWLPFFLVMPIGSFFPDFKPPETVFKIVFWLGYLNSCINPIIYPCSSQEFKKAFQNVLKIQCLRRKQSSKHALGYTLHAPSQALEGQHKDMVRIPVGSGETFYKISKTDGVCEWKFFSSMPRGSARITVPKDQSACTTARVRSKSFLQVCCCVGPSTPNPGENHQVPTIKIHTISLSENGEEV

[2] = biological target: T2, Alpha-1A adrenergic receptor (Bos taurus, UniProt P18130); experiment: The compound was screened in vitro for the displacement of [3H]prazosin binding to bovine Alpha-1A adrenergic receptor
T2 sequence (P18130 whole entry): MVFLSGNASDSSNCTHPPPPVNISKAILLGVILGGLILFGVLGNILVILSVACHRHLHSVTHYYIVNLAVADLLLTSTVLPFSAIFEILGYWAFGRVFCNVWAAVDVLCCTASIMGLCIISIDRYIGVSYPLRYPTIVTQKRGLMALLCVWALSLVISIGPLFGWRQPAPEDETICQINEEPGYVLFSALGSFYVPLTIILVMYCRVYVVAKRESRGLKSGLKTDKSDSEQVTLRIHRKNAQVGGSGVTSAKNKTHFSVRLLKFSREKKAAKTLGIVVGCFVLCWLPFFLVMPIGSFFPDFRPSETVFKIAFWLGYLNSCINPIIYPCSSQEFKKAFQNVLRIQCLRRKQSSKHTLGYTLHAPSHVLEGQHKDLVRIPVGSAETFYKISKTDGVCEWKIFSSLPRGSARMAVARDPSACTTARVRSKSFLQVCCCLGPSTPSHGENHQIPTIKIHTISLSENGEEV

D(2) dopamine receptor = D(2) dopamine receptor (Homo sapiens, UniProt P14416); experiment: The compound's binding affinity against Dopamine receptor D2
Sequence of D(2) dopamine receptor (P14416 whole entry): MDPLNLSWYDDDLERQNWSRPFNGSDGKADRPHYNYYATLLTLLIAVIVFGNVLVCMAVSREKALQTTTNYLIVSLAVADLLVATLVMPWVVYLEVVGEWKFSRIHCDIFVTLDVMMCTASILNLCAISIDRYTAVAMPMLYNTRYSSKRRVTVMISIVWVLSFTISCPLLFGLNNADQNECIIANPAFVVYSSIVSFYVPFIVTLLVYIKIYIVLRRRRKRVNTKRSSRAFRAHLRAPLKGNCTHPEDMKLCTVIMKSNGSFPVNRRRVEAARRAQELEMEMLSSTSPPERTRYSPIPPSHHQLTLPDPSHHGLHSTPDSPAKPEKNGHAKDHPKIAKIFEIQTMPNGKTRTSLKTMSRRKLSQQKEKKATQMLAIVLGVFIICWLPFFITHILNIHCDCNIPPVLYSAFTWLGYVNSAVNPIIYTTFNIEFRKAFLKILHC

[3] = biological target: T3, Alpha-1D adrenergic receptor (Rattus norvegicus, UniProt P23944); experiment: Antagonistic activity against rat aorta for affinity estimates representative of the Alpha-1D adrenergic receptor; type: functional, tissue-based; details: read-out: pA2 (converted)
T3 sequence (P23944 whole entry): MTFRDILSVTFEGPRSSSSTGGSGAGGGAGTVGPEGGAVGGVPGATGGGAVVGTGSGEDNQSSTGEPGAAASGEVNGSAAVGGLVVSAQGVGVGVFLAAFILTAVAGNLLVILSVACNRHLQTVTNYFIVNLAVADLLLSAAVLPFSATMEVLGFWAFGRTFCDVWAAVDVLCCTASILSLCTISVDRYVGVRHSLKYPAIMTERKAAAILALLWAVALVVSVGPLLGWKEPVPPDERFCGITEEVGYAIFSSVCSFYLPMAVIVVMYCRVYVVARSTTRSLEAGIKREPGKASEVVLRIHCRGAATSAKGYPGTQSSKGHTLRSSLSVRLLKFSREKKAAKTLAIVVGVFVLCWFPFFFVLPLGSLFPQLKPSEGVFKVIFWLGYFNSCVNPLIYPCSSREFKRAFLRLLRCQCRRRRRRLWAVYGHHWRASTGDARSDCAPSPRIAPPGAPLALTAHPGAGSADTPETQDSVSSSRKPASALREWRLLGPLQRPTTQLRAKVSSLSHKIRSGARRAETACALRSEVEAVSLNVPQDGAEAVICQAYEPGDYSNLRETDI
How it was run: (§1)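 Isolated smooth-muscle tissue with cumulative norepinephrine concentration–effect curves (rat aorta, human lower urinary tract). Affinity obtained by full Schild regression for some antagonists. […] Competitive, reversible interaction at a single subtype assumed.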

[4] = biological target: Adrenergic receptor alpha-1 (Homo sapiens) (UniProt P35348+P25100+P35368); experiment: The compound was screened in vitro for functional activity against Alpha-1 adrenergic receptor subtypes of human prostate tissue; how it was run: as §1
[5] = biological target: T4, 5-hydroxytryptamine receptor 1A (Mus musculus) (UniProt Q64264); experiment: The compound's binding affinity against 5-hydroxytryptamine 1A receptor
T4 sequence (whole entry): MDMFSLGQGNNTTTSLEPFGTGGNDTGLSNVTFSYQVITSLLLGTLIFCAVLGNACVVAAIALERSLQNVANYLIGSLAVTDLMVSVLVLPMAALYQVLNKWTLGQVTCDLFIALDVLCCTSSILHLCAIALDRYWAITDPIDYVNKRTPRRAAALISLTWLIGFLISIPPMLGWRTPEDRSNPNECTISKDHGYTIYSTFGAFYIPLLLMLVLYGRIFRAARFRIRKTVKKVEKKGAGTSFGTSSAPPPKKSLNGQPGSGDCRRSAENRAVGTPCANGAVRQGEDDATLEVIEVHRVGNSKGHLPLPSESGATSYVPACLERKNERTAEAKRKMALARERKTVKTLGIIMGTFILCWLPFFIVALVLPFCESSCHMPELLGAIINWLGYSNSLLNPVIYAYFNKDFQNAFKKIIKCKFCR

[6] = biological target: T2, Alpha-1A adrenergic receptor; experiment: In vitro for the displacement of [3H]prazosin binding to bovine Alpha-1A adrenergic receptor
[7] = biological target: T5, Adrenergic receptor alpha-1 (Homo sapiens, UniProt P35348+P25100+P35368); experiment: Activity against Alpha-1 adrenergic receptor subtypes of human prostate tissue; type: functional
T5 sequence (P35348 whole entry): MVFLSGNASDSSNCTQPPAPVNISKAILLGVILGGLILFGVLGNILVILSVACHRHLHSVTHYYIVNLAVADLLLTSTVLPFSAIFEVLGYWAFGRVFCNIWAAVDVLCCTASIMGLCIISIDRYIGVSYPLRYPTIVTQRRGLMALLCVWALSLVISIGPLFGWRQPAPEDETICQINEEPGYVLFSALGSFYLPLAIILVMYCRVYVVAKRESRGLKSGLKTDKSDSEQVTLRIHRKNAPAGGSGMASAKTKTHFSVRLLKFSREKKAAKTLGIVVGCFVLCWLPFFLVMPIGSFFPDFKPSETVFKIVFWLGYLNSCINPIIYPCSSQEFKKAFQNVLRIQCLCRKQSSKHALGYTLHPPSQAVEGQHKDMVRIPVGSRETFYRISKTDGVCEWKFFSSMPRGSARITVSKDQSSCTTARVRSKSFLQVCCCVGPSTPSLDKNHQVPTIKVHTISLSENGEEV
T5 sequence (P25100 whole entry): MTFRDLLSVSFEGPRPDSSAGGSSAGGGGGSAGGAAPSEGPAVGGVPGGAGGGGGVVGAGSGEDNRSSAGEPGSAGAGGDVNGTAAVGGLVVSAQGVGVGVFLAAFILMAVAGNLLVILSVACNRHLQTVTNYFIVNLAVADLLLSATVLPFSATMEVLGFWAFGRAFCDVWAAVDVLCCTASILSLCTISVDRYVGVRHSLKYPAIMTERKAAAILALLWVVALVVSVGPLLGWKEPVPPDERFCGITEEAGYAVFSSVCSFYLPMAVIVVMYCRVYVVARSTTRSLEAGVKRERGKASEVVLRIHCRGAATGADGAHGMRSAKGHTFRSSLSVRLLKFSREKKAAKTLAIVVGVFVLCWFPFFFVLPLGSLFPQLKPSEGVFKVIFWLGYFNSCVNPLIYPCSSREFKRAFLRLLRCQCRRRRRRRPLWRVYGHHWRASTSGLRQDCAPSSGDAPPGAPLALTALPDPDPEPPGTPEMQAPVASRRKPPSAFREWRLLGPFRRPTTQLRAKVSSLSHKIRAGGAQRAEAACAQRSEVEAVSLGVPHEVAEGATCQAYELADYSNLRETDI
T5 sequence (P35368 whole entry): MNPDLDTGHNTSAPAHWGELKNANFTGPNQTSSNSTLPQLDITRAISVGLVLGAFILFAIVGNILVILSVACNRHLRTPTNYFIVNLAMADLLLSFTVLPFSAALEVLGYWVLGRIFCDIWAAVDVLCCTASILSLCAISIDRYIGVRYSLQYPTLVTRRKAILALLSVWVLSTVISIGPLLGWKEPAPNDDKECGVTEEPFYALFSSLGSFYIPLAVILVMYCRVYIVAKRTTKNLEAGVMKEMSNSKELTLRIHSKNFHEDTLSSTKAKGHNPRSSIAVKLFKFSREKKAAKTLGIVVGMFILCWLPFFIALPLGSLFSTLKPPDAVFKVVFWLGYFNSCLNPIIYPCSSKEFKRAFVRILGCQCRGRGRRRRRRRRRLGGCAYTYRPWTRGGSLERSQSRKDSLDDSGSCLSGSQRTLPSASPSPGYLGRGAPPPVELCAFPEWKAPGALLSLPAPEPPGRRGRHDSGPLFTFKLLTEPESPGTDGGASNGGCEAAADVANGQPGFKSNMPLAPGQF
How it was run: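 Isolated smooth-muscle tissue with cumulative norepinephrine concentration–effect curves (rat aorta, human lower urinary tract). Affinity obtained by full Schild regression for some antagonists. Competitive, reversible interaction at a single subtype assumed.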

[8] = biological target: T6, Alpha-2B adrenergic receptor (Rattus norvegicus, UniProt P19328); experiment: The compound's binding affinity against Alpha-2B adrenergic receptor from rat kidney homogenate in the presence of phentolamine
T6 sequence (P19328 whole entry): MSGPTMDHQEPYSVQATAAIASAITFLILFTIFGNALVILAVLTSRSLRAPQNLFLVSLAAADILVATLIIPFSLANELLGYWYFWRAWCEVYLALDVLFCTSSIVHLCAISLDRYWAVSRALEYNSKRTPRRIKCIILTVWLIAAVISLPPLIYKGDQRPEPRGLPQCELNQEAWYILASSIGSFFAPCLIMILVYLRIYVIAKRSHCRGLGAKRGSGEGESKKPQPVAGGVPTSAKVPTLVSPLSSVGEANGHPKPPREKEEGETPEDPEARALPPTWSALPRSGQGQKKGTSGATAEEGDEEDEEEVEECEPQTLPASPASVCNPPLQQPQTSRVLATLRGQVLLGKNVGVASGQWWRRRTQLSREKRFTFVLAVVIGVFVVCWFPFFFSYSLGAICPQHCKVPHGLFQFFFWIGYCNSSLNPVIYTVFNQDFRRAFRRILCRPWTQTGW

Row | Kb [1] [nM] | Ki [2] [nM] | pKi (D(2) dopamine receptor) | Kb [3] [nM] | pA2 [4] | pKi [5] | Ki [6] [nM] | pA2 [7] | Ki (D(2) dopamine receptor) [nM] | Ki [8] [nM] | SMILES
1 | 1.58 | 0.794 | 7.4 | 20 | 8.5 | 7.6 |  |  |  |  | COc1ccccc1N1CCN(CCCNc2ncccc2C(=O)N(C)C)CC1
2 | 1.26 |  | 6.4 | 316 | 9.3 | 6.5 |  |  |  |  | COc1cc(F)ccc1N1CCN(CCCNc2c(C(=O)N(C)C)cnc3c2c(C)nn3C)CC1
3 | 1.26 |  |  | 10 |  |  | 1.58 | 8.7 |  |  | COc1ccccc1N1CCN(CCCNc2ncccc2C(=O)NC(C)(C)C)CC1
4 | 0.501 |  | 8.1 | 126 | 9 | 7.5 |  |  |  |  | Cc1nn(C)c2ncc(C(=O)N(C)C)c(NCCCN3CCN(c4ccccc4OCC(F)(F)F)CC3)c12
5 | 1.58 |  | 6.7 | 63.1 | 8.5 | 6.7 |  |  |  |  | COc1cc(F)ccc1N1CCN(CCCNc2ncccc2C(=O)N(C)C)CC1
6 | 1.26 |  |  | 63.1 |  |  |  |  | 126 | 79.4 | CN(C)C(=O)c1cccnc1NCCCN1CCN(c2ccccc2-c2ccccc2)CC1
